SMILES strings stand for the structures. Activity calls are given as the source filed them. The calls are words filed in the database; no cut-off is given here.

The species entered for test [1] is Homo sapiens. Kind of test: Inhibition of full length His-tagged HSP90/GST-tagged Cdc37 (unknown origin) interaction at 100 uM after 1 hr by HTRF assay relative to control. In outline:
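HTRF assay using His-tagged full-length Hsp90 and GST-tagged Cdc37 M, each 250 nM final, in PBS with an extra 400 mM KF, pH 7.4. Compound incubated 1 h at 37 °C. Anti-GST-Cryptate and anti-6His-XL665 then added, 0.5 h at 37 °C. Ex 320 nm; ratio = (665/620 nm) × 10000. No-compound negative control and reagent-only blank.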

For test [2], the species on record is Homo sapiens. Kind of test: Inhibition of full length His-tagged HSP90/GST-tagged Cdc37 (unknown origin) interaction at 10 uM after 1 hr by HTRF assay relative to control.
The test system of test [3] is MCF7. Kind of test: Antiproliferative activity against human MCF7 cells at 10 uM after 72 hrs by MTT assay relative to control. The test is classed as functional. (In general: Formazan colour is commonly taken as a measure of viable cells.)
Test [4] relates to SK-BR-3. Kind of test: Antiproliferative activity against human SKBR3 cells at 10 uM after 72 hrs by MTT assay relative to control. The test is classed as functional.
For test [5], the system named is A549. Kind of test: Antiproliferative activity against human A549 cells at 10 uM after 72 hrs by MTT assay relative to control. The test is classed as functional.
Test [6] is filed under the species Homo sapiens. Kind of test: Inhibition of N-terminal GST-tagged HSP90/Cdc37 (unknown origin) interaction expressed in Escherichia coli at 20 uM preincubated with Cdc37 for 1 hr followed by addition to HSP90 by GST-pull down assay. In short, it runs like this: (§1)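 Pull-down with 10 μg GST-Hsp90 N-terminal domain immobilised as bait on glutathione resin spin columns. Compound incubated with Cdc37 for 1 h at 37 °C, then added to the columns. Loading buffer 25 mM Tris, 0.15 M NaCl, pH 7.2; elution with extra 10 mM reduced glutathione; spins 1 min at 1,000 × g, 4 °C. Eluate analysed by SDS-PAGE and anti-GST/anti-His western blot.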

For test [7], the species on record is Homo sapiens. Kind of test: Inhibition of HSP90/Cdc37 protein-protein interaction in human SKBR3 cells assessed as decrease in Akt level after 24 hrs by Western blot analysis. The test is classed as cell-based. In short, it runs like this: (§2)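 SKBR-3 cells treated with compound at 1, 10 and 50 μM for 24 h. After a PBS rinse and trypsinisation, cells lysed in Tris-HCl pH 7.5 buffer with NaCl, EDTA, NP-40, PMSF, NaF and DTT; lysate spun 12000 rpm, 10 min, 4 °C. Protein by BCA, equal loads on SDS-PAGE. Probed for Hsp90, Akt, Cdk4, β-actin; DyLight 800 secondary, infrared imaging.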
A general note: A western blot detects proteins with antibodies after separation by electrophoresis.

For test [8], the species on record is Homo sapiens. Kind of test: Inhibition of HSP90/Cdc37 protein-protein interaction in human SKBR3 cells assessed as decrease in CDK4 level after 24 hrs by Western blot analysis. The test is classed as cell-based. In outline:
as §2

Test [9] deals with SK-BR-3. Kind of test: Effect on HSP90 level in human SKBR3 cells at 1 to 50 uM after 24 hrs by Western blot analysis. The test is classed as functional, cell-based. In outline:
as §2

Test [10] has as its target Heat shock protein HSP90 (Homo sapiens, UniProt P07900+P08238). Kind of test: Binding affinity to N-terminal GST-tagged HSP90 (unknown origin) expressed in Escherichia coli by biolayer interferometry analysis. (Biolayer interferometry detects binding as a change in optical thickness at a sensor tip.)
A short description of test [11]: Inhibition of full length His-tagged HSP90/GST-tagged Cdc37 (unknown origin) interaction after 1 hr by HTRF assay. Set-up: species or system Homo sapiens. In outline: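 Final 250 nM each of His-Hsp90 (full length) and GST-Cdc37 M in PBS with extra 400 mM KF, pH 7.4. Compound added (300 μM to 1.23 μM, three-fold steps), 1 h at 37 °C. Anti-GST-cryptate and anti-6His-XL665 added, 0.5 h at 37 °C. TR-FRET read at ex 320 nm, em 665/620 nm, ratio ×10000. No-compound and reagent-only controls included.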

The test system of test [12] is MCF7. Kind of test: Antiproliferative activity against human MCF7 cells after 72 hrs by MTT assay. The test is classed as functional, cell-based. Particulars: MCF7, 72 h. In outline: (§3)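 Cells seeded at 10000/well and left 24 h, then exposed to compounds in DMSO (200 μM down to 0.823 μM, three-fold steps) for 72 h at 37 °C. Viability was read by MTT (5 mg/mL in PBS) with formazan dissolved in DMSO, OD at 490 nm. IC50 was taken from parallel experiments as mean ± SD. Media: MCF-7 in MEM, SKBR-3 in RPMI-1640, A549 in F12K, each with 10% FCS.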

For test [13], the system named is SK-BR-3. Kind of test: Antiproliferative activity against human SKBR3 cells after 72 hrs by MTT assay. Particulars: SK-BR-3, 72 h. The test is classed as functional, cell-based. In short, it runs like this: as §3
The subject of test [14] is A549. Kind of test: Antiproliferative activity against human A549 cells after 72 hrs by MTT assay. The test is classed as functional, cell-based. The note with it: A549, 72 h. In short, it runs like this: as §3
For test [15], the species on record is Homo sapiens. Kind of test: Inhibition of N-terminal GST-tagged HSP90/Cdc37 (unknown origin) interaction expressed in Escherichia coli preincubated with Cdc37 for 1 hr followed by addition to HSP90 by GST-pull down assay. In short, it runs like this:
as §1

What is called inhibition is the change of the read-out against control, counted positive when it falls. In the case of `CC1=C(O)C(=O)C=C2C1=CC=C1[C@@]2(C)CC[C@@]2(C)[C@@H]3C[C@](C)(C(=O)O)CC[C@]3(C)CC[C@]12C` [CELASTROL], the inhibition in test [1] was 92.3%; in [2] it was 79.3%; in test [7], “Dose-dependent effect”; in test [8], “Dose-dependent effect”. In addition, the Activity in test [3] worked out at 98.62%; in [4], 97.62%; in [5], 95.43%. The inhibition entry in [6] is “Active”. Besides, the result in test [9] was inactive.

The term Kd denotes the concentration at which binding is half-saturated. In general, IC50 refers to the midpoint of a concentration-inhibition curve. `Cn1nccc1NS(=O)(=O)c1ccc(NC(=O)CCC(=O)Nc2ccc(S(=O)(=O)Nc3ccnn3C)cc2)cc1`: the inhibition was 79.4% in test [1], “Dose-dependent effect” in test [15], “Dose-dependent effect” in test [7] and “Dose-dependent effect” in [8]. In addition, the Kd in [10] lay in the range of 40 to 40.4 µM. The IC50 in [11] is 27 to 27.4 µM; in test [12], 26.4 µM; in test [13], 14.7 µM; in test [14], 38.4 µM. Also, the outcome in test [9] was inactive.

These data come from ChEMBL document CHEMBL4138078, “Structure-based virtual screening and optimization of modulators targeting Hsp90-Cdc37 interaction” (Eur J Med Chem, 2017).
